{"source": "paper PMC3800034", "about": "(Journal of medicinal chemistry, 2013)", "key": {"OXE receptor [1]": {"target": "OXE receptor (Homo sapiens, UniProt Q8TDS5)", "sequence (Q8TDS5 whole entry)": "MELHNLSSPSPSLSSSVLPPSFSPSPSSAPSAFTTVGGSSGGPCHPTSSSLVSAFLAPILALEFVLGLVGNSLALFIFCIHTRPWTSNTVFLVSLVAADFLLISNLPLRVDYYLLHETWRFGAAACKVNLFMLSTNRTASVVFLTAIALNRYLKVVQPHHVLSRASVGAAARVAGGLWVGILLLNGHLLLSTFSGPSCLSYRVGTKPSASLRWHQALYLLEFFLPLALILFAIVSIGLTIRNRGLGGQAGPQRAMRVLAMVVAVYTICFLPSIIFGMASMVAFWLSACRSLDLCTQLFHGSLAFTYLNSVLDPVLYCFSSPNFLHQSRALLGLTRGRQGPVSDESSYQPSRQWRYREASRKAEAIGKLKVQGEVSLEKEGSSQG", "type": "cell-based"}, "[2]": {"tested_on": "response of neutrophils to LTB4", "assay": "LTB4-induced calcium mobilization in human neutrophils", "type": "cell-based", "conditions": "compound 10 µM, LTB4 10 nM", "in_short": "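Neutrophils from whole blood of healthy human donors, suspended in phosphate-buffered saline, loaded with indo-1, and moved to a cuvette with CaCl₂ (1.8 mM) and MgCl₂ (1 mM) 5 min before the run. Fluorescence was read at 37 °C in a spectrofluorimeter. After a stable baseline, vehicle or test compound was added, then LTB4 (10 nM) 2 min later. Digitonin followed to give maximal response.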"}, "OXE receptor [3]": {"tested_on": "OXE receptor", "conditions": "cited from earlier work"}, "neutrophil migration": {"tested_on": "neutrophil migration", "conditions": "cited from earlier work"}}, "note": "Entries after “also recorded” stand apart in the source; their conditions may differ."}
{"compound": "CCCCCCc1cc2ccc(Cl)cc2n1C(=O)CCCC(=O)O", "note": "[Compound 39, 5-(6-Chloro-2-hexyl-1H-indol-1-yl)-5-oxo-valeric acid]", "values": [{"measurement": "IC50", "setting": "OXE receptor [1]", "value": "400 ± 30", "unit": "nM"}, {"measurement": "increase in potency compared with non-chlorinated compound 26", "setting": "OXE receptor [1]; 5-oxo-ETE-induced calcium mobilization, IC50 ratio", "value": "about 4 fold"}]}
{"compound": "CCCCCCc1cc2ccccc2n1C(=O)CCCC(=O)O", "note": "[Compound 26, 5-(2-Hexyl-1H-indol-1-yl)-5-oxo-valeric acid]", "values": [{"measurement": "inhibition of the effect of 5-oxo-ETE", "setting": "OXE receptor [1]; compound 1 µM, 5-oxo-ETE 10 nM", "value": "substantially inhibited"}, {"measurement": "inhibition of the response to 5-oxo-ETE", "setting": "OXE receptor [1]; compound 10 µM, 5-oxo-ETE 10 nM", "value": "completely inhibiting"}, {"measurement": "effect on the response of neutrophils to LTB4", "setting": "[2]", "value": "virtually no effect"}]}
{"compound": "O=C(O)CCCC(=O)n1ccc2ccccc21", "note": "[Compound 10, 5-(1H-indol-1-yl)-5-oxopentanoic acid]", "values": [{"measurement": "mobilization of intracellular calcium by the compound alone (agonist activity)", "setting": "OXE receptor [1]; compound 30 µM added to neutrophils", "value": "neither mobilized intracellular calcium"}, {"measurement": "effect on the response to 5-oxo-ETE (antagonist activity)", "setting": "OXE receptor [1]; compound 30 µM, 5-oxo-ETE 10 nM added 2 min later", "value": "nor altered the response to 5-oxo-ETE; also recorded: does not affect calcium mobilization"}]}
{"compound": "CCCCC/C=C\\C[C@H](O)/C=C/C=C\\C=C\\C(=O)CCCC(=O)O", "note": "[5-oxo-12S-HETE 6, 5-oxo-12S-HETE]", "values": [{"measurement": "effect on intracellular Ca++ levels in neutrophils", "setting": "OXE receptor [3]; compound alone", "value": "virtually no effect"}, {"measurement": "block of 5-oxo-ETE-induced Ca++ mobilization", "setting": "OXE receptor [3]; neutrophils", "value": "low µmolar range"}, {"measurement": "effect on 5-oxo-ETE-induced neutrophil migration", "setting": "neutrophil migration", "value": "inhibited"}]}
